Source: PubChem BioAssay (Sanford-Burnham Center for Chemical Genomics)
An excerpt weighted towards active compounds, which were near 0.6% of everything screened.
TNAP inh hiacc = human TNAP enzyme inhibitors, primary screen, biochemical, luminescent, high phosphate acceptor level, uHTS; Alkaline phosphatase, tissue-nonspecific isozyme (Homo sapiens), P05186; purified TNAP, CDP-star luminescence, 1 M DEA; inhibition, % at 20 µM; 200,000 tested, 0.03% active;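 active = over 50% inhibition of tissue-nonspecific alkaline phosphatase at 20 µM in the single-dose screen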
TNAP inh noacc = human TNAP enzyme inhibitors, primary screen, biochemical, luminescent, no phosphate acceptor, uHTS; Alkaline phosphatase, tissue-nonspecific isozyme (Homo sapiens), P05186; purified TNAP, CDP-star luminescence, 30 min; inhibition, % at 20 µM; 200,000 tested, 0.26% active; AID 1012, 2008;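 active = tissue-nonspecific alkaline phosphatase inhibition above about 50% at 20 µM in the single-dose screen, limit read from the data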
PMI activator = activators of human PMI, primary screen, biochemical, fluorescence intensity, near-Km mannose 6-phosphate; Mannose-6-phosphate isomerase (Homo sapiens), P34949; purified human PMI, coupled resazurin fluorescence, 20 min; active compounds read high; 1 = vehicle control, 0 substrate-free wells; activation factor at 20 µM; 190,000 tested, 0.005% active;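 active = activation factor of 2 or more at 20 µM, relative to plate controls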
Target sequence (P34949 whole entry, looked up): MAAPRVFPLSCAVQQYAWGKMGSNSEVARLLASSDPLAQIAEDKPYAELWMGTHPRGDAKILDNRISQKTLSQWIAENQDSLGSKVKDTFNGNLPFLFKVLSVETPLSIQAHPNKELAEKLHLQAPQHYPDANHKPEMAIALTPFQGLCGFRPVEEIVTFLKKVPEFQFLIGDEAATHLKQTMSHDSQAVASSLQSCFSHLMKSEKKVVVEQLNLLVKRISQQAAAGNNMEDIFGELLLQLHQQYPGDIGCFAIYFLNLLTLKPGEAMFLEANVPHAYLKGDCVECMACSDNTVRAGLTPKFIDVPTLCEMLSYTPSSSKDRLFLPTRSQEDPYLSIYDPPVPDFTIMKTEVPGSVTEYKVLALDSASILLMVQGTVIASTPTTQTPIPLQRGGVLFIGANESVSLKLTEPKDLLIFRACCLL
PMI act hi M6P = human PMI activators, high substrate, primary screen, biochemical, fluorescence intensity, near-saturating mannose 6-phosphate; 190,000 tested, 0.34% active; activation factor at 20 µM; AID 1216, 2008; coupled PMI enzyme assay, resazurin fluorescence, 20 min; active compounds read high; 1 = untreated enzyme, 0 = substrate-free blank;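 active = activation factor of 2 or more at 20 µM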
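Material: human phosphomannose isomerase with PGI, G6PDH, diaphorase coupling enzymes. Quantity: 15 ng/mL PMI. Medium: HEPES pH 7.4 buffer with MgCl2 and Tween-20. Reagent: Near-saturating mannose-6-phosphate, 1.0 mM. Compound: 20 µM single dose. Times: enzyme reaction with compound 20 min at room temperature. Detection: resorufin fluorescence at Ex 544/Em 590 nm.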
TNAP act hiacc = TNAP activators at high phosphate acceptor level, primary screen, biochemical, luminescence, uHTS | Alkaline phosphatase, tissue-nonspecific isozyme (Homo sapiens), P05186 | purified TNAP, CDP-star luminescence, 1 M DEA, 30 min; active compounds read high; 0 = EDTA background, 1 = DMSO-only activity | activation factor at 20 µM | 200,000 tested, under 10 active | AID 1136, 2008;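 active = activation factor at least 2 at 20 µM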
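Test system – human TNAP · Doses – 20 µM single point · Incubation – 30 min, room temperature · Signal – luminescent substrate turnover signal · Read-out basis – activation factor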
Each line names hits and unclear results; the compound was inactive in the other large screens.

COc1ccc(-c2nc(SCC(=O)Nc3cc(C)on3)n[nH]2)cc1	TNAP inh noacc 70
FC(F)(F)c1cnc2c(-c3ccccc3)n[nH]c2c1	TNAP inh noacc 81
CCn1c(SCC(=O)c2ccc(O)c(O)c2)nnc1-c1ccccc1	TNAP inh noacc 50
Cc1nc(NC(=O)CSc2nnc(N)s2)c(Cl)cc1Cl	none
Cc1cccn2c(=O)c3cc(C#N)c(=NC(=O)c4ccncc4)n(CCCOC(C)C)c3nc12	PMI act hi M6P 2
COc1ccc(C(=O)NNc2ccccc2)cc1	PMI act hi M6P 2.4
CCOC(=O)C1(C)/C(=N/Nc2ccccc2Cl)C(=O)C(=O)N1c1ccccc1 (configuration not stated)	PMI act hi M6P 2.1
O=c1[nH]nc(-c2cccs2)c2ccccc12	none
O=C(c1cnc(N2CCN(c3ccccn3)CC2)c2ccccc12)N1CCN(c2cccc(Cl)c2)CC1	none
Cc1ccc(S(=O)(=O)N/N=C/c2ccc(O)c(O)c2)cc1[N+](=O)[O-]	TNAP inh noacc 67.1
CC1(C(=O)CSc2n[nH]c(-c3ccccc3Cl)n2)CCC(=O)O1 (configuration not stated)	TNAP inh noacc 54
COc1cc(C(=O)NC(=S)Nc2nccs2)cc(OC)c1OC	none
COc1ccc(N2C(=O)C3CCCCC3C2=O)cc1NC(=O)c1ccccc1 (configuration not stated)	none
O=C(N/N=C/c1c[nH]c2ccccc12)c1cc(-c2ccc(-c3ccccc3)cc2)n[nH]1	none
Cn1nc(C(=O)Nc2nnc(C3CC3)s2)c2ccccc2c1=O	none
O=C(NC1CC1)C1CCN(C2CCN(C(=O)Cc3ccc(F)cc3)CC2)CC1	none
Cc1nnc(NC(=O)CSc2n[nH]c(-c3ccccc3)n2)s1	TNAP inh noacc 59
CC1(C)CC(=O)c2c(-c3cccs3)n[nH]c2C1	TNAP inh noacc 88
COc1ccc(-c2[nH]ncc2CN2CCC(N3CCSCC3)CC2)c(F)c1	TNAP inh noacc 75
CCc1ccc(C(=O)NC(CCSC)C(=O)OC)cc1 (configuration not stated)	none
O=C(/C=C/c1ccco1)N(c1ccccn1)c1ccccn1	none
COc1cc(/C=N/NC(=O)c2ccccc2)ccc1O	none
COc1cc(/C=N/NC(=O)CSc2n[nH]c(=O)[nH]c2=O)cc(OC)c1O	none
COc1ccccc1/C=C1\SC(=S)N(Nc2nc(C)cc(C)n2)C1=O	none
CCn1c(CSc2ncccn2)nnc1SCC(=O)N1CCCCC1	none
CCOc1ccc(C(=O)NC(=S)NC2CCCC2)cc1[N+](=O)[O-]	none
O=C(CCC(=O)Nc1cccc(Cl)c1)N/N=C/c1cc([N+](=O)[O-])ccc1O	TNAP inh noacc 80
C/C(=N\NC(=O)C1(C)NC(C)(C)Cc2ccccc21)c1ccccc1 (configuration not stated)	none
O=C(CSc1ncn[nH]1)Nc1nc(-c2ccccc2)cs1	TNAP inh noacc 84
CCn1c(CNC(=O)Cc2ccc(OC)cc2)nnc1SCC(=O)c1ccccc1	PMI act hi M6P 2.5
CCOC(=O)C1(Cc2ccccc2)CCCN(C2CCCC2)C1 (configuration not stated)	none
NS(=O)(=O)c1cnccc1Nc1ccc(Cl)cc1	TNAP inh hiacc 90, TNAP inh noacc 87
Cc1nc(C/C(=N\N)c2ccc(O)cc2O)cs1	PMI act hi M6P 2.3
COc1ccc(C2CC(=O)C(C3NCCc4ccccc43)=C(O)C2n2cncn2)cc1 (configuration not stated)	none
COc1ccc(-c2csc(NC(=O)CSc3ncn[nH]3)n2)cc1OC	none
CSc1ccc(S(=O)(=O)NCc2ccccc2C)cc1	none
Cc1ccc(-c2cc(C(=O)N/N=C/c3c[nH]c4ccccc34)[nH]n2)cc1	TNAP inh noacc 71.1
COc1ccc(C2NN=C(c3ccc(C)cc3)S2)cc1OC (configuration not stated)	PMI act hi M6P 2.9
CCOCCCNC(=S)NCCNc1nc2ccc(C)cc2cc1C#N	PMI act hi M6P 2
CC(C)/C=C/C(=O)N1CCC(N2CCC(C(=O)N3CCOCC3)CC2)CC1	none
CCOC(=O)C1=CN(CC2CCCO2)C=C(C(=O)OCC)C1c1ccccc1C(F)(F)F (configuration not stated)	none
CCOc1ccc2nc3c(cc2c1)CN(CCOC)C(=NCCOC)S3	none
CCN1CCCC(OC(=O)c2cc(-c3ccccc3Cl)nc3ccccc23)C1 (configuration not stated)	none
Cc1cc(O)c(/C=N/Nc2ccccc2)c(=O)o1	PMI act hi M6P 2
COc1ccc(OC)c(-c2cc(C3CCN(c4ncccc4[N+](=O)[O-])CC3)[nH]n2)c1	none
Cc1nc(C)c(C(=O)N/N=C/c2cn(C)c3ccccc23)s1	none
CCOc1ccccc1NC(=O)CCCN1C(=S)NC(C)(C)CC1C (configuration not stated)	none
Cn1cc(CNCc2cnc3ccccn23)c(-c2ccc(Oc3ccccc3)cc2)n1	TNAP inh noacc 74
CNC(=S)N/N=C(\C)c1ccc(Cl)s1	none
CC1(CCc2ccccc2)NC(=S)N(c2ccc(Cl)cc2)N1 (configuration not stated)	PMI act hi M6P 2.7
COc1ccccc1C1NC=C([N+](=O)[O-])C=C1[N+](=O)[O-] (configuration not stated)	TNAP inh noacc 57.4
O=C(NCC1CCCO1)c1ccc(CNS(=O)(=O)c2cccc(Cl)c2)cc1 (configuration not stated)	none
Cc1nn(-c2ccccc2)c(C)c1/C=N/NC(=O)c1cc(C23CC4CC(CC(C4)C2)C3)[nH]n1	TNAP inh noacc 73.4
CC(C)COc1ccc(-c2cc(C(=O)NN)[nH]n2)cc1	none
COc1c(C)cc(Br)cc1C(=O)Nc1ccc(S(N)(=O)=O)cc1	none
O=C(O)CC1SC(=Nc2ccc(O)cc2)NC1=O (configuration not stated)	TNAP inh noacc 54
COC(=O)c1cc(NC(=O)/C=C/c2ccccc2)ccc1O	none
CCn1c(SCC(=O)N2CCN(c3ccccc3)CC2)nnc1-c1ccncc1	PMI act hi M6P 2.6
CC[n+]1c(/C=C/c2c[nH]c3ccccc23)ccc2cc(C)ccc21	TNAP inh hiacc 60.7, TNAP inh noacc 59.5
CC1CN(C(=O)Nc2ccccc2)c2ccccc2-[n+]2ccsc21 (configuration not stated)	TNAP inh noacc 71.7
COCCNc1cc(C)nc2cc(-c3ccc(C)cc3)nn12	none
O=C(Oc1ccc(/C=N/Nc2ccccc2)cc1)c1ccccc1	PMI act hi M6P 2.3
N#C/C(=C\C1=C(N2CCOCC2)C(=C\c2ccc(Cl)cc2)/CC1)C(=O)Nc1ccccc1F	none
C=CCNC(=O)c1ccccc1NC(=O)COc1ccccc1	none
COc1cc(-c2cc(N3C(=O)Nc4ccccc4N3O)n[nH]2)cc(OC)c1OC	none
COc1ccc2cc(C(=O)C3CCCN(C(=O)Cc4c(C)noc4C)C3)ccc2c1 (configuration not stated)	none
CCC1(c2ccccc2)NC(=S)N(c2ccc(C)c(C)c2)N1 (configuration not stated)	none
O=[N+]([O-])c1ccc(O)c(/C=N/Nc2ccccc2Cl)c1	PMI act hi M6P 2.2
